Data from ChEMBL document CHEMBL1125014, “Synthesis and structure-activity relationships of new 9-N-alkyl derivatives of 9(S)-erythromycylamine” (1990).
Converted amounts (≈) assume the structure as drawn.

What was measured:
Type in all cases: functional
[1] = test system: Streptococcus pneumoniae; assay: MIC value measured against streptococcus pneumoniae Park1
[2] = test system: Staphylococcus aureus; assay: Effective dose against mice infected with Staphylococcus aureus after peroral administration (in vivo); details: in Mus musculus, po
[3] = test system: Streptococcus pyogenes; assay: Effective dose against mice infected with streptococcus pyogenes after peroral administration (in vivo); details: in Mus musculus, po
[4] = test system: Streptococcus pneumoniae; assay: Effective dose against mice infected with streptococcus pneumoniae after peroral administration (in vivo); details: in Mus musculus, po
[5] = test system: Staphylococcus epidermidis; assay: microbe, parasite or virus in culture
[6] = test system: Streptococcus pyogenes; assay: MIC value measured against streptococcus pyogenes C203
[7] = test system: Staphylococcus aureus; assay: MIC value measured against staphylococcus aureus X1
[8] = test system: Haemophilus influenzae; assay: MIC value was measured against haemophilus influenzae.
How it was run: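 Susceptibility determined by standard agar-dilution method against a panel of bacterial strains.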

[9] = test system: Haemophilus influenzae; assay: MIC value was measured against haemophilus influenzae CL

Row | Compound | MIC [1] [µg/mL] | ED50 [2] [mg/kg] | ED50 [3] [mg/kg] | ED50 [4] [mg/kg] | MIC [5] [µg/mL] | MIC [6] [µg/mL] | MIC [7] [µg/mL] | MIC [8] [µg/mL] | MIC [9] [µg/mL]
1 | CCCCCCCCCCCCN[C@@H]1[C@H](C)[C@@H](O)[C@](C)(O)[C@@H](CC)OC(=O)[C@H](C)[C@@H](OC2CC(C)(OC)C(O)C(C)O2)[C@H](C)[C@@H](OC2OC(C)CC(N(C)C)C2O)[C@](C)(O)C[C@H]1C (some centres not stated) | 0.06 (≈ 0.0664 µM) | > 45 | > 50 | > 50 | 4 (≈ 4.43 µM) | 0.5 (≈ 0.554 µM) | 4 (≈ 4.43 µM) | – | –
2 | CCCCCCCN[C@@H]1[C@H](C)[C@@H](O)[C@](C)(O)[C@@H](CC)OC(=O)[C@H](C)[C@@H](OC2CC(C)(OC)C(O)C(C)O2)[C@H](C)[C@@H](OC2OC(C)CC(N(C)C)C2O)[C@](C)(O)C[C@H]1C (some centres not stated) | 0.015 (≈ 0.018 µM) | > 50 | 31 | 33 | 0.25 (≈ 0.3 µM) | 0.015 (≈ 0.018 µM) | 0.25 (≈ 0.3 µM) | 1 (≈ 1.2 µM) | 1 (≈ 1.2 µM)
3 | CC[C@H]1OC(=O)[C@H](C)[C@@H](OC2CC(C)(OC)C(O)C(C)O2)[C@H](C)[C@@H](OC2OC(C)CC(N(C)C)C2O)[C@](C)(O)C[C@@H](C)[C@H](NC)[C@H](C)[C@@H](O)[C@]1(C)O (some centres not stated) | – | 44 | 21 | 35 | 0.25 (≈ 0.334 µM) | 0.06 (≈ 0.0801 µM) | 1 (≈ 1.34 µM) | 0.5 (≈ 0.668 µM) | 0.5 (≈ 0.668 µM)
4 | CC[C@H]1OC(=O)[C@H](C)[C@@H](OC2CC(C)(OC)C(O)C(C)O2)[C@H](C)[C@@H](OC2OC(C)CC(N(C)C)C2O)[C@](C)(O)C[C@@H](C)[C@H](NC(C)C)[C@H](C)[C@@H](O)[C@]1(C)O (some centres not stated) | 0.12 (≈ 0.154 µM) | 32 | 13 | 13 | 0.5 (≈ 0.643 µM) | 0.25 (≈ 0.322 µM) | 1 (≈ 1.29 µM) | 2 (≈ 2.57 µM) | 2 (≈ 2.57 µM)
5 | CC[C@H]1OC(=O)[C@H](C)[C@@H](OC2CC(C)(OC)C(O)C(C)O2)[C@H](C)[C@@H](OC2OC(C)CC(N(C)C)C2O)[C@](C)(O)C[C@@H](C)[C@H](NCCC(C)C)[C@H](C)[C@@H](O)[C@]1(C)O (some centres not stated) | 0.03 (≈ 0.0373 µM) | 13 | 9 | 11 | 0.25 (≈ 0.311 µM) | 0.06 (≈ 0.0745 µM) | 1 (≈ 1.24 µM) | 1 (≈ 1.24 µM) | 1 (≈ 1.24 µM)
6 | C=CCCCCCCCCCN[C@@H]1[C@H](C)[C@@H](O)[C@](C)(O)[C@@H](CC)OC(=O)[C@H](C)[C@@H](OC2CC(C)(OC)C(O)C(C)O2)[C@H](C)[C@@H](OC2OC(C)CC(N(C)C)C2O)[C@](C)(O)C[C@H]1C (some centres not stated) | – | – | – | – | 1 (≈ 1.13 µM) | 1 (≈ 1.13 µM) | 2 (≈ 2.25 µM) | 2 (≈ 2.25 µM) | 2 (≈ 2.25 µM)
7 | CCCCCCCCCCN[C@@H]1[C@H](C)[C@@H](O)[C@](C)(O)[C@@H](CC)OC(=O)[C@H](C)[C@@H](OC2CC(C)(OC)C(O)C(C)O2)[C@H](C)[C@@H](OC2OC(C)CC(N(C)C)C2O)[C@](C)(O)C[C@H]1C (some centres not stated) | 0.015 (≈ 0.0171 µM) | > 50 | > 50 | > 50 | 1 (≈ 1.14 µM) | 0.015 (≈ 0.0171 µM) | 1 (≈ 1.14 µM) | 2 (≈ 2.29 µM) | 2 (≈ 2.29 µM)
8 | CC[C@H]1OC(=O)[C@H](C)[C@@H](OC2CC(C)(OC)C(O)C(C)O2)[C@H](C)[C@@H](OC2OC(C)CC(N(C)C)C2O)[C@](C)(O)C[C@@H](C)[C@H](NCCC(C)CCCC(C)(C)OC)[C@H](C)[C@@H](O)[C@]1(C)O (some centres not stated) | – | > 46 | 25 | 24 | 0.25 (≈ 0.276 µM) | 0.015 (≈ 0.0166 µM) | 0.5 (≈ 0.552 µM) | 1 (≈ 1.1 µM) | 1 (≈ 1.1 µM)
9 | CC[C@H]1OC(=O)[C@H](C)[C@@H](OC2CC(C)(OC)C(O)C(C)O2)[C@H](C)[C@@H](OC2OC(C)CC(N(C)C)C2O)[C@](C)(O)C[C@@H](C)[C@H](NCC(C)(C)CO)[C@H](C)[C@@H](O)[C@]1(C)O (some centres not stated) | 0.015 (≈ 0.0183 µM) | > 50 | 20 | 46 | 1 (≈ 1.22 µM) | 0.03 (≈ 0.0365 µM) | 1 (≈ 1.22 µM) | 1 (≈ 1.22 µM) | 1 (≈ 1.22 µM)
10 | CCCCCCCCN[C@@H]1[C@H](C)[C@@H](O)[C@](C)(O)[C@@H](CC)OC(=O)[C@H](C)[C@@H](OC2CC(C)(OC)C(O)C(C)O2)[C@H](C)[C@@H](OC2OC(C)CC(N(C)C)C2O)[C@](C)(O)C[C@H]1C (some centres not stated) | 0.015 (≈ 0.0177 µM) | > 50 | 23 | 46 | 0.25 (≈ 0.295 µM) | 0.015 (≈ 0.0177 µM) | 0.5 (≈ 0.59 µM) | 1 (≈ 1.18 µM) | 1 (≈ 1.18 µM)
11 | CC[C@H]1OC(=O)[C@H](C)[C@@H](OC2CC(C)(OC)C(O)C(C)O2)[C@H](C)[C@@H](OC2OC(C)CC(N(C)C)C2O)[C@](C)(O)C[C@@H](C)[C@H](N(C)C2CCCCC2)[C@H](C)[C@@H](O)[C@]1(C)O (some centres not stated) | 0.12 (≈ 0.144 µM) | > 50 | > 50 | > 50 | 8 (≈ 9.63 µM) | 1 (≈ 1.2 µM) | 16 (≈ 19.3 µM) | 32 (≈ 38.5 µM) | 32 (≈ 38.5 µM)
12 | CC[C@H]1OC(=O)[C@H](C)[C@@H](OC2CC(C)(OC)C(O)C(C)O2)[C@H](C)[C@@H](OC2OC(C)CC(N(C)C)C2O)[C@](C)(O)C[C@@H](C)[C@H](N(C)C(C)C)[C@H](C)[C@@H](O)[C@]1(C)O (some centres not stated) | 0.5 (≈ 0.632 µM) | – | – | – | 8 (≈ 10.1 µM) | 0.5 (≈ 0.632 µM) | 8 (≈ 10.1 µM) | 32 (≈ 40.5 µM) | 32 (≈ 40.5 µM)
